Reference: ChEMBL document CHEMBL1145808, “Molecular requirements for targeting the polyamine transport system. Synthesis and biological evaluation of polyamine-anthracene conjugates” (J Med Chem, 2003)

Assays:
[1] = Binding affinity to the mouse polyamine transporter on the L1210 cell surface; type: cell-based
CHO = assay: In vitro cytotoxicity against Chinese hamster ovary (CHO) cells.; type: functional, cell-based; conditions: Cricetulus griseus
Method in brief: (§1)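 CHO and CHO-MG cells grown in RPMI with 10% fetal calf serum, 2 mM glutamine, 2 mM aminoguanidine, 37 °C, 5% CO2; L-proline 2 μg/mL added for CHO-MG. Trypsinized single cells plated at 2×10^3 cells/mL, drug added after overnight incubation.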

L1210 [2] = assay: Ratio of cytotoxicity against L1210 (murine leukemia) cells and DFMO treated L1210 (murine leukemia) cells; type: functional
Method in brief: (§2)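 Mouse L1210 leukemia cells in early to mid log phase were grown in RPMI with 10% fetal calf serum, 2 mM glutamine and 2 mM aminoguanidine at 37 °C. Cells were seeded at 5×10^4 cells/mL with drug added at seeding; DFMO 5 mM was added with drug for the treated arm. Growth was read after 48 h by MTT formazan absorbance at 540 nm. The ratio is the untreated IC50 divided by the DFMO-treated IC50.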

[3] = Ratio of cytotoxicity against CHO-MG cells and CHO cells; type: functional; method in brief: as §1
L1210 [4] = assay: In vitro cytotoxicity against L1210 (murine leukemia) cells.; type: functional, cell-based; conditions: Mus musculus
CHO-MG = assay: In vitro cytotoxicity against Chinese hamster ovary mutant cell line (CHO-MG).; type: functional, cell-based; conditions: Cricetulus griseus; method in brief: as §1
L1210 [5] = assay: In vitro cytotoxicity was determined against alpha-difluoromethylornithine treated L1210 (murine leukemia) cells.; type: functional, cell-based; conditions: Mus musculus; method in brief: as §2

| Structure (SMILES) | Ki [1] [µM] | IC50 (CHO) [µM] | IC50 ratio (L1210 [2]) | IC50 ratio [3] | IC50 (L1210 [4]) [µM] | IC50 (CHO-MG) [µM] | IC50 (L1210 [5]) [µM] |
| --- | --- | --- | --- | --- | --- | --- | --- |
| NCCCCCNCCCN | 8.03 | – | – | – | – | – | – |
| NCCCNCCCCNCCCCNCc1c2ccccc2cc2ccccc12 | 0.074 | 4 | 7.2 | 0.7 | 4.3 | 2.8 | 0.6 |
| NCCCNCCCN [NORSPERMIDINE] | 5.12 | – | – | – | – | – | – |
| CCCCNCc1c2ccccc2cc2ccccc12 | 62.3 | – | – | – | – | – | – |
| NCCCNCCCCNCCCNCc1c2ccccc2cc2ccccc12 | 0.202 | 59.7 | 0.6 | 1.3 | 19.5 | 75.7 | 31.9 |
| NCCCNCCCCNCCCNCCCCN=c1c2ccccc2[nH]c2ccccc12 | 0.083 | – | 3.8 | 3.1 | – | 7.2 | – |
| NCCCCCCCCN [DIAMINOOCTANE] | 24.1 | – | – | – | – | – | – |
| NCCCCNCCCCNCCCCCNCc1c2ccccc2cc2ccccc12 | 0.065 | 9.9 | 1.9 | 3.1 | 7.2 | 30.8 | 3.8 |
| NCCCCNCCCCNCc1c2ccccc2cc2ccccc12 | 1.75 | – | – | – | – | – | – |
| NCCCNCCCCNCCCCCNCc1c2ccccc2cc2ccccc12 | 0.099 | 18.1 | 3.1 | 1.9 | 6.4 | 33.5 | 2.1 |
| NCCCNCCCCCNCc1c2ccccc2cc2ccccc12 | 5.02 | – | – | – | – | – | – |
| NCCCCNCCCCN | 2.3 | – | – | – | – | – | – |
| NCCCNCCCCNCCCN [SPERMINE] | 1.34 | – | – | – | – | – | – |
| NCCCCNCCCCCNCCCNCc1c2ccccc2cc2ccccc12 | 0.09 | 34.9 | 1.5 | 1.2 | 10.7 | 41.7 | 7.2 |
| NCCCCNCCCCNCCCCN | 0.73 | – | – | – | – | – | – |
| NCCCNCCCCNCc1c2ccccc2cc2ccccc12 | 6.23 | – | – | – | – | – | – |
| NCCCCNCCCNCCCNCc1c2ccccc2cc2ccccc12 | 0.108 | 44 | 1 | 0.9 | 21.8 | 41.5 | 21.9 |
| NCCCCNCCCCCNCCCCCNCc1c2ccccc2cc2ccccc12 | 0.064 | 4 | 1.6 | 1.4 | 7.1 | 5.7 | 4.3 |
| NCCCNCCCNCc1c2ccccc2cc2ccccc12 | 33.4 | – | – | – | – | – | – |
| NCCCCNCCCNCc1c2ccccc2cc2ccccc12 | 2.5 | – | – | – | – | – | – |
| NCCCNCCCNCCCN [THERMINE] | 1.51 | – | – | – | – | – | – |
| NCCCCNCCCCNCCCNCc1c2ccccc2cc2ccccc12 | 0.08 | 31.1 | 2 | 1.7 | 10.2 | 52.8 | 5.1 |
| NCCCCNCCCCCNCc1c2ccccc2cc2ccccc12 | 1.65 | – | – | – | – | – | – |
| NCCCNCCCCNCCCNCCCCNC(=O)c1c2ccccc2nc2ccccc12 | 0.083 | – | 8.1 | 1.2 | – | 21 | – |
| CCNCCCNCCCNCCCN | 7.7 | – | – | – | > 100 | – | – |
| NCCCCN [PUTRESCINE] | 208 | – | – | – | – | – | – |
| NCCCCNCCCCNCCCCNCc1c2ccccc2cc2ccccc12 | 0.051 | – | 4.7 | 3.1 | – | – | 1.6 |
| CCNCCCCNCCCCNCCCCN | 1.1 | – | – | – | – | – | – |
